Experimental data: ChEMBL document CHEMBL1135686, “Binding model for nonpeptide antagonists of alpha(v)beta(3) integrin” (J Med Chem, 2002)

molecular target: Integrin alpha-V/beta-3 (Homo sapiens, UniProt P05106+P06756); assay: Inhibition of Vitronectin receptor, integrin alphaV-beta3 expressed in HEK 293 cells; type: cell-based, HEK293
Summary of the method: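 Human recombinant αvβ3 was purified from HEK 293 cells overexpressing it, following a placental αvβ3 purification method, and captured on lyophilized wheat germ agglutinin SPA beads. Values are reported as IC50.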

Sequence of Integrin alpha-V/beta-3 (P05106 27-788 limits assumed): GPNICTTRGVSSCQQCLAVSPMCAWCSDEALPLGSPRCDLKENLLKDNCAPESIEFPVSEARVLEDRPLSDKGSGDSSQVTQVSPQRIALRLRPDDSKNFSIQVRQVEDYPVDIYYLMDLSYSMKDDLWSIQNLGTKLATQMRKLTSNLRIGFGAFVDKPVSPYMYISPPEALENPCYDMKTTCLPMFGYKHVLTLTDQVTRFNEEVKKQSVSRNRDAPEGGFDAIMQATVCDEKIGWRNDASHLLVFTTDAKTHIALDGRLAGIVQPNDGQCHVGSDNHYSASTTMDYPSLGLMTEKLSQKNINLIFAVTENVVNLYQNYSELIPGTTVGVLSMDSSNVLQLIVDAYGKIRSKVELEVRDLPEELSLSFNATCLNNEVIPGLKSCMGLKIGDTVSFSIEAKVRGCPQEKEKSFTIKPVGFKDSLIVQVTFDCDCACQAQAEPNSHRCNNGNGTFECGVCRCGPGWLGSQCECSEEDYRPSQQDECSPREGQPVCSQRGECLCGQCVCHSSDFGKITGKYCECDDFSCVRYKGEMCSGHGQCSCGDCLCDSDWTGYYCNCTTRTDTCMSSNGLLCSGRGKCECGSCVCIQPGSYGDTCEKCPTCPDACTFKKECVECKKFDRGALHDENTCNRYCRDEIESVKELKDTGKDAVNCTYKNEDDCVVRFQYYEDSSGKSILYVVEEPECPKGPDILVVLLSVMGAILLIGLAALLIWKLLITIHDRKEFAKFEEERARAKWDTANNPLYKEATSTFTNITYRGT
Sequence of Integrin alpha-V/beta-3 (P06756 31-889 limits assumed): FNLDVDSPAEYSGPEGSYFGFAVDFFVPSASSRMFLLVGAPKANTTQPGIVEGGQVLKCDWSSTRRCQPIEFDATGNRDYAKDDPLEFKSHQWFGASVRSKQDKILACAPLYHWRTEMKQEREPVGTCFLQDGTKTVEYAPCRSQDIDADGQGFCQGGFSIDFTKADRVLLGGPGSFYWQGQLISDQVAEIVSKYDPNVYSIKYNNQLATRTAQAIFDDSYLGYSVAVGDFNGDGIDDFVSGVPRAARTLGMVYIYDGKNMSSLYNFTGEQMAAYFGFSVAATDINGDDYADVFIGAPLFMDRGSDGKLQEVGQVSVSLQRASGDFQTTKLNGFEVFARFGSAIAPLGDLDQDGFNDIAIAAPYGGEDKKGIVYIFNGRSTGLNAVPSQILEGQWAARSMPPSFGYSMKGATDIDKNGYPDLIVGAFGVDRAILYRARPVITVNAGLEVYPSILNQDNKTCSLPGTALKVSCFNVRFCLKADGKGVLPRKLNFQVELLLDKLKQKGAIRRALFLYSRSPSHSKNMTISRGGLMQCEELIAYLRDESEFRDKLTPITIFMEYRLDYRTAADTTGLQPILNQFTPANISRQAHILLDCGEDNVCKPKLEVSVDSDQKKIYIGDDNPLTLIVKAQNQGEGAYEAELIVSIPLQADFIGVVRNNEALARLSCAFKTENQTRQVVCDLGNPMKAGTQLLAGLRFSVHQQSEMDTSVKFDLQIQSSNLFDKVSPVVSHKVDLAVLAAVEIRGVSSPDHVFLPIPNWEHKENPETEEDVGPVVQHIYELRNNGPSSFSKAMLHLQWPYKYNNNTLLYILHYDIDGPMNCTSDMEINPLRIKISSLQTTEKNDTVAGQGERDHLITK
Sequence of Integrin alpha-V/beta-3 (P06756 891-1048 limits assumed): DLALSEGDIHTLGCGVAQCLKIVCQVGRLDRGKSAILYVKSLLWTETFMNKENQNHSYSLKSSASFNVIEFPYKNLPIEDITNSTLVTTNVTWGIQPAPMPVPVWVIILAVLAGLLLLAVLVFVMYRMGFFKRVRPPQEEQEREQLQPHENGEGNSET

| Structure (SMILES) | IC50 |
| --- | --- |
| O=C(O)C[C@H](NC(=O)CN1CCC(CCc2ccc3c(n2)NCCC3)C1=O)c1cnc2ccccc2c1 (stereo not given in full) | 0.04 nM |
| O=C(O)C[C@H](NC(=O)CN1CCC(CCc2ccc3c(n2)NCCC3)C1=O)c1cccnc1 (stereo not given in full) | 0.35 nM |
| O=C(O)C[C@H](NC(=O)CNC(=O)CCCc1ccc2c(n1)NCCC2)c1cccnc1 | 8.8 nM |
| O=C(NC[C@H](NS(=O)(=O)c1ccccc1)C(=O)O)c1ccc(OCCC2CCNCC2)cc1 | > 1000 nM |
| CNc1cccc(CCOc2ccc3c(c2)CN(CC(F)(F)F)C(=O)[C@H](CC(=O)O)C3)n1 | 0.15 nM |
